High-throughput results from PubChem.
Sampled rows, rich in hits. Any-hit rate of the full collection: about 3%.
HSF-1 act: HSF-1 activators, primary screen, NIH3T3-HGL cells, MG132 stress, luminescence, single point; NIH3T3-HGL HSF-1 luciferase reporter, 8 h; 100% = twice DMSO control signal; activation, % at 9 µM; 300,000 tested, 1.7% active; AID 504408, 2011;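 active = mean replicate activation of at least 50% with a set share of replicates each reaching 50%; inconclusive = only one of those two conditions met; inactive = mean below 50% and too few replicates reaching it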
Glyco luc inh: increase of ERlucT glycosylation luciferase signal, primary screen, N-linked glycosylation inhibitor project, D54 ERlucT cells, luminescence, set 2 | D54 ERlucT glycosylation luciferase reporter, 24 h; percent of 100 nM tunicamycin response | 360,000 tested, 0.23% active | reporter increase, % at 12.5 µM;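 active = mean luciferase reporter signal, scaled so untreated is 0 and the glycosylation-blocking control 100, at or above a set limit in every replicate; inconclusive = mean reaches the limit but not every replicate does; inactive = mean below the limit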;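 note: luciferase carries N-glycosylation sites so blocking glycosylation raises the light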
T cruzi repl: inhibitors of intracellular T. cruzi growth, primary screen, luminescence, NIH3T3 host cells | 300,000 tested, 1.4% active | inhibition, % (no concentration beside the values) | AID 1885, 2009 | T. cruzi beta-gal in NIH3T3, 90 h;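 active = mean inhibition across valid replicates above about 55%, limit read from the data; inconclusive = mean below that limit but half or more replicates reach it; inactive = mean below it, under half of replicates reach it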;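 note: signal also drops with host cell toxicity which is not excluded here; higher percent means less beta-gal luminescence so fewer parasites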
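Incubation – ≥90 h infection period, 3 h prior cell attachment · System – NIH/3T3 fibroblasts plus reporter T. cruzi · Doses – compound pinned at 50 nL/well, DMSO · Read-out basis – percent inhibition of parasite-derived β-gal signal · Signal – luminescent β-galactosidase signal after 60 min lysis · Also added – 5000 T. cruzi trypomastigotes/well · Medium – Low-serum DMEM with 2% FBS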
CaV13 ICDI inh: Primary screen for inhibitors of IQ motif and Ca2+-dependent inactivation inhibitor domain binding in CACNA1D, Förster resonance energy transfer in living cells, …; HEK cells, CFP/YFP FRET ICDI-IQ, plate reader, 10 min; percent FRET-ratio fall versus neutral wells; inhibition, % at 12.3 µM; 340,000 tested, 0.098% active; AID 743397;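 active = mean replicate inhibition of at least 30% and at least 1% of replicates passing that level; inconclusive = only one of the two criteria is met; inactive = neither criterion is met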
PfHsp90 yeast 2: growth inhibition of PfHsp90-expressing yeast, primary screen, antimalarial PfHsp90 inhibitor project, S. cerevisiae, BacTiter-Glo luminescence, single point, set 2; BacTiter-Glo ATP, 48 h; yeast lacking PDR1 and PDR3 efflux regulators; inhibition, % at 9.4 µM; 310,000 tested, 0.32% active;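 active = every replicate shows inhibition above about 80%, whatever the replicate mean, limit read from the data; inconclusive = mean inhibition reaches the set limit but some replicate falls short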
PvdQ inh: P. aeruginosa PvdQ acylase inhibitors, primary screen, biochemical, fluorescence, plate reader and imaging, single point | PvdQ acylase [Pseudomonas aeruginosa LESB58] | purified PvdQ acylase | inhibition, % at 10 µM | 340,000 tested, 0.063% active | AID 488965, 2010; in the data active = inhibition above about 30%, passing the limit was not always enough; inconclusive = no clear call, values can overlap the other calls
Hits are given with their value; i = inactive; ? = inconclusive; nt = not tested or not shown; + = active, no number.

SMILES	HSF-1 act	Glyco luc inh	T cruzi repl	CaV13 ICDI inh	PfHsp90 yeast 2	PvdQ inh
O=C(N[C@H](C(=O)N1CCC[C@H]1C(=O)NCCc1ccccc1Cl)C1CCCCC1)C1CC1	nt	nt	nt	i	nt	nt
CN(C)C=NC(=O)c1ccc(N2CCN(c3ncc(C(F)(F)F)cc3Cl)CC2)cc1	i	i	i	i	i	i
Cc1ccc(-c2c[n+](Cc3ccc(Cl)cc3)c3n2CCC3)cc1	i	i	61.3	i	i	i
CN(C)CCC1CCN(c2cc(C#N)c(C#N)cc2[N+](=O)[O-])CC1	i	i	78.8	i	nt	i
COc1ccccc1NS(=O)(=O)c1ccc(NC(=O)Cc2cccs2)cc1	58	i	i	i	i	i
CCCS(=O)(=O)NC(=O)C1(C)CCN(C(=O)c2oc3ccccc3c2C)C1 (centres undefined)	nt	i	nt	i	nt	nt
CCOC(=O)C1=C(C(=O)OCC)C2N(Cc3ccc(Br)cc3)c3ccccc3[C@@]23C[C@@H](C(=O)OC)N(S(=O)(=O)c2ccc(OC)cc2)C3=N1 (some centres undefined)	nt	nt	nt	i	nt	nt
Cc1ccc(NC(=O)CCc2c(C)nn(-c3ccc(N4CCCCC4)nn3)c2C)cc1C	56	i	i	i	i	i
O=C1COc2ccc(C(=O)/C=C/c3ccccc3)cc2N1	53	i	?	i	i	i
O=c1oc(-c2cccs2)nc2sc3c(c12)CCC3	i	i	i	nt	i	i
COc1cccc(C(=O)Nc2ccc3c(C)cc(=O)oc3c2)c1	108	i	i	i	i	i
O=C(c1cccc(Cl)c1)N1CCC(=O)N(C(COCc2ccccc2)Cc2ccccc2)CC1 (centres undefined)	i	i	i	55	i	i
O=C(NCc1ccccc1)[C@H]1CCCN1C(=O)[C@H]1CCCN1C(=O)c1cccs1	nt	nt	nt	i	nt	nt
CCOc1cc(NC(=O)CC(C)C)c(OCC)cc1NC(=O)CCn1nnc2ccccc21	56.9	i	i	i	i	i
COc1ccc(CN2C[C@@]3(O)CC[C@@H](O)[C@@H](OC)[C@@H]3[C@@]2(C)[C@H](O)CC=C(C)C)cc1	nt	nt	nt	i	nt	nt
O=C(OCCOc1cccc(Cl)c1)c1cc(S(=O)(=O)N2CCCCC2)ccc1N1CCOCC1	i	i	65	i	nt	i
c1ccc(N2CCN(c3nc4ccccc4[nH]3)CC2)nc1	63.2	i	i	i	i	i
Cc1ccc(OC(F)F)c(NC(=O)Nc2cccc(C(F)(F)F)c2)c1	i	i	55	i	i	i
CC(C)CCNC(=O)C(c1cccnc1)N(Cc1ccccc1)C(=O)Cn1nnc2ccccc21 (centres undefined)	i	i	56.5	nt	i	i
CNC(=S)N(Cc1ccc(Cl)cc1)Cc1cccs1	54.0	i	i	i	i	i
CCc1cccc2c(C(=O)COC(=O)c3ccc([N+](=O)[O-])s3)c[nH]c12	i	i	64	i	?	i
CCCCOCCCN1CC(=O)N2[C@@H](Cc3c([nH]c4ccccc34)C2(C)C)C1=O	70	i	i	i	i	i
OC1CCCN(Cc2ccc3ccc4cccc5ccc2c3c45)C1 (centres undefined)	nt	57	i	nt	i	i
O=c1cc(CN2CCN(c3ccccc3)CC2)c2cc(O)c(-c3ccccc3)cc2o1	i	i	i	i	i	i
CCCCCN1CC(=O)N2[C@@H](Cc3c([nH]c4ccccc34)C2(C)C)C1=O	i	i	i	i	i	i
SMILES	HSF-1 act	Glyco luc inh	T cruzi repl	CaV13 ICDI inh	PfHsp90 yeast 2	PvdQ inh
CCn1ncc(C(=O)Nc2cccc(Cl)c2)c1C	62.0	i	i	i	nt	i
CCCCCCCCCCOC(=O)Cn1c(COc2cccc(C)c2)[n+](C)c2ccccc21	i	i	58	i	105	i
CC(C)(C)CC(=O)NCCc1csc(-c2ccccc2)n1	63	i	61	i	i	i
CN(C)/C=C/C(=O)c1ccc(N2CCN(c3ncc(C(F)(F)F)cc3Cl)CC2)cc1	i	i	i	nt	109	i
CC1=C/C(=N\OS(=O)(=O)c2ccccc2)C(C)=CC1=O	nt	i	nt	nt	105	i
CC(=O)N(C)c1ccc(NC(=O)C(Sc2ccccc2)c2ccccc2)cc1 (centres undefined)	i	i	i	i	i	i
